Measurements taken from PubChem BioAssay AID493091 (Sanford-Burnham Center for Chemical Genomics, 2011).
Where “and” joins values, the source holds several entries; their conditions need not be identical. Identical values can stand only once. Hit rate of the full screen: of about 340,000 compounds, about 3,000 (0.88%) were called active.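 How the source made its calls: active means inhibition above about 50% at 20 µM (limit read from the data); inactive means the rest.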 The list comes from a sample in which actives are over-represented; it also holds similar structures and randomly drawn compounds. Some compounds were tested as several samples or in several runs, with calls that do not always agree.

These molecules were tested against Carboxy-terminal domain RNA polymerase II polypeptide A small phosphatase 1 (Homo sapiens) (UniProt Q9GZU7) (assay: inhibition of human SCP1 dephosphorylation activity – biochemical, colorimetric, uHTS, primary screen (AID 493091;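 further: plate controls were DMSO wells with enzyme for no effect and wells lacking enzyme for full effect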)). Conditions: Recombinant Scp1, phosphopeptide, malachite green phosphate absorbance; at 20 µM; stronger effect = higher value.
Outline: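 Incubation: 45 min enzyme reaction at room temperature / System: truncated SCP-1 phosphatase (76-261aa) / Reagent: Phospho 17-mer peptide substrate / Buffer or medium: Acidic Tris acetate buffer with magnesium and detergent / Signal: absorbance at 630 nm / Doses: one concentration, 20 µM, with 1.0% DMSO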

Chain of Carboxy-terminal domain RNA polymerase II polypeptide A small phosphatase 1 (Homo sapiens) (Q9GZU7 76-261 limits assumed): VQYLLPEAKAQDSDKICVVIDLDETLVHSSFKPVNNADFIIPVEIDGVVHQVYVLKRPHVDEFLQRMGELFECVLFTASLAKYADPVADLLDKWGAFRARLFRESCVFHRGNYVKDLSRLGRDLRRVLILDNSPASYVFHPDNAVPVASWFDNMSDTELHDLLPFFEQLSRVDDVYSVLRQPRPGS

| Compound | inhibition |
| --- | --- |
| Cc1ccc(NC(=S)N2CCN(c3ncccn3)CC2)cc1C | 4.95% (inactive) |
| CC1=NN(C(=O)CCc2ccccc2O)C(O)(C(F)(F)F)C1 (stereo not drawn) | 63% (active) |
| COC(=O)c1sccc1NC(=O)CSc1ccccc1NS(=O)(=O)c1cc(Cl)ccc1Cl | -13.4% (inactive) |
| COc1cccc2cc(C(=O)N(C)C)c(=O)oc12 | -2.27% (inactive) |
| COc1ccc(CNC(=O)COc2cccnc2[N+](=O)[O-])cc1 | -6.82% (inactive) |
| CN(CCC1CCOCC1)Cc1cn[nH]c1-c1ccc(-c2ccccc2)cc1 | -1.75% (inactive) |
| Cc1cccc(Cn2cnc3c(N)c(C)c(C)cc32)c1 | -2.5% (inactive) |
| COc1ccc(S(=O)(=O)N(C)C[C@@H]2Oc3ccc(NC(=O)Nc4c(C)noc4C)cc3C(=O)N([C@H](C)CO)C[C@@H]2C)cc1 | 21.7% (inactive) |
| CC(=O)c1ccc(NC(=O)CSc2nc3ccccc3c(=O)n2CCCN2CCOCC2)cc1 | -7.5% (inactive) |
| CS(=O)(=O)C1=NN2C(=N)/C(=C\c3ccc(OCCOc4ccccc4)cc3)C(=O)N=C2S1 | 50.3% (active) |
| COc1ccc2oc(=N)c(C(=O)Nc3ccc(Br)cc3)cc2c1 | 2.27% (inactive) |
| CCOC(=O)C1=C(C)c2ccccc2OC1C(=O)OCC (stereo not drawn) | -1.33% (inactive) |
| CC(C)(C)OC(=O)NCCCCCNC(=O)c1[nH]cnc1C(=O)Nc1nccs1 | -11.3% (inactive) |
| Cc1c(CCC(=O)O)c(=O)oc2cc3occ(-c4ccccc4)c3cc12 | -18.2% (inactive) |
| Cc1nn2c(NCCN(C)C)c3c(nc2c1-c1ccccc1)CCC3 | -10.7% (inactive) |
| COCCCNc1nc2ccccc2nc1NS(=O)(=O)c1ccc(F)cc1 | 54.7% (active) |
| O=C(NNS(=O)(=O)c1ccc([N+](=O)[O-])cc1)C1CCCCC1 | -6.14% (inactive) |
| Clc1ccccc1CSc1nnc(-c2ccco2)c(-c2ccco2)n1 | 76.5% (active) |
| CC1(C)CC(N2CCN(C(c3ccccc3)c3ccccc3)CC2)=CC(=[N+]2CCCCC2)C1 | 98.9% (active) |
| Cc1ccnc(NS(=O)(=O)c2ccc(NC(=O)c3oc4ccccc4c3C)cc2)n1 | -7.13% (inactive) |

| Compound | inhibition |
| --- | --- |
| COc1ccccc1C(=O)NN1C(=O)C2C3C=CC(O3)C2C1=O (stereo not drawn) | -11.3% (inactive) |
| O=C(Nc1cc(S(=O)(=O)N2CCCCC2)ccc1Cl)C1COc2ccccc2O1 (stereo not drawn) | 55.3% (active) |
| CCN(CC)S(=O)(=O)c1cccc(-c2n[nH]c(=S)n2/N=C/c2ccc(C(=O)OC)cc2)c1 | -7.1% (inactive) |
| CSc1ccccc1NC(=O)C(C)N1C(=O)c2ccccc2S1(=O)=O (stereo not drawn) | 39.4% (inactive) |
| O=C(CNCc1cccs1)Nc1cc(S(=O)(=O)N2CCCC2)ccc1Cl | 1.26% (inactive) |
| Cc1ccc(C(=O)NNc2ncnc3ccccc23)cc1 | 5.78% (inactive) |
| N#CC1=C(SCc2ccccc2)NC(=O)C(C#N)C12CCCC2 (stereo not drawn) | 68.9% (active) |
| Cc1ccc(CN2CCN(Cc3cn(C)nc3-c3ccccc3)CC2CCO)o1 (stereo not drawn) | -12.6% (inactive) |
| CCN(CC)C(=O)Oc1ccc(OC(=O)N(CC)CC)cc1 | 7.37% (inactive) |
| O=C(Cn1nnc(-c2ccc3c(c2)OCO3)n1)NCc1ccco1 | 60.1% (active) |
| CO/N=C(\C(=O)N[C@@H]1C(=O)N2C(C(=O)O)=C(COC(C)=O)CS[C@H]12)c1csc(N)n1 (stereo in doubt) | 69.7% (active) and 11.4% (inactive) and 72.2% (active) |
| O=C(c1cc(S(=O)(=O)N2CCOCC2)ccc1Cl)N1CCOCC1 | -9.49% (inactive) |
| Cc1ccc(OCCNC(=O)c2cccc(S(=O)(=O)N3CCN(Cc4ccccc4)CC3)c2)cc1 | -10.4% (inactive) |
| COc1cccc(NC(=O)Cn2cnc3sc(C)c(S(=O)(=O)N4CCN(C)CC4)c3c2=O)c1 | -1.94% (inactive) |
| CCCCNC(=O)CCn1nc(-c2ccc(Cl)cc2)ccc1=O | 6.19% (inactive) |
| Cc1ccc(CNC(=O)Cn2cnc3c(NCc4ccccc4)ncnc32)o1 | 1.29% (inactive) |
| CCN(CC)c1ccc(C(=O)NNC(=O)CCc2nc3ccccc3c(=O)[nH]2)cc1 | -4.7% (inactive) |
| CCNC(=O)COc1cc(C)c(Br)c(C)c1 | -2.07% (inactive) |
| COCCn1c(C)cc(C(=O)COC(=O)CNC(=O)c2ccco2)c1C | -7.15% (inactive) |
| O=C(Nc1cccc(F)c1)[C@@H]1CCCN1 | 67.8% (active) |

| Compound | inhibition |
| --- | --- |
| N#Cc1ccc(C(=O)Nc2cccc3cccnc23)c(F)c1 | 100% (active) |
| COCCC(=O)N1CCC(Oc2ccc(C(=O)NCc3ccon3)cc2)CC1 | -1.77% (inactive) |
| O=C(N/N=C/c1ccc(Cl)c(Cl)c1)c1ccc2nc[nH]c2c1 | 2.5% (inactive) |
| CCOc1ccc(NC(=O)C2CC(=O)N=C(N)S2)cc1 (stereo not drawn) | -10.8% (inactive) |
| CC(=O)Nc1ccc(OCC(O)CN2CCN(c3ccccc3Cl)CC2)cc1 (stereo not drawn) | 0.19% (inactive) |
| Cc1cc(/C=C2\SC(=Nc3ccc(N4CCOCC4)cc3)N(C)C2=O)c(C)n1-c1cccnc1 | -4.38% (inactive) |
| CC(=O)OCCC(C)C | 12.2% (inactive) |
| Cc1ccc(C(=O)Nc2nc(N)n(-c3ccccc3)n2)cc1 | -3.84% (inactive) |
| CCN(Cc1cc2cc(C)ccc2[nH]c1=O)S(=O)(=O)c1ccccc1 | -4.68% (inactive) |
| COc1ccc(OC)c(NC(=O)CSc2nc(-c3ccccc3)cc(=O)[nH]2)c1 | 81.5% (active) |
| O=C(NCCCNCc1ccccc1)c1ccc(/C=N/O)nc1 | -4.62% (inactive) |
| O=C(Nc1cccc(Br)c1)C1CC(=O)N(C2CCCC2)C1 (stereo not drawn) | -7.74% (inactive) |
| CC1=CC(C)(C)N(C(=O)CSc2nnc(-c3ccccc3)o2)c2ccc(C)cc21 | -2.74% (inactive) |
| COc1ccc(OC)c(NC(=O)Cc2cccs2)c1 | 14.5% (inactive) |
| O=C(CCCOc1ccccc1)NNC(=O)c1ccc(Cl)cc1 | 0.5% (inactive) |
| COc1ccc(NC(=O)Nc2ccc3c(c2)C(=O)N([C@H](C)CO)C[C@H](C)[C@@H](CN(C)C(=O)Nc2ccc4c(c2)OCO4)O3)cc1 | 48.8% (inactive) |
| O=[N+]([O-])c1ccc(N2CCOCC2)cc1 | -2.71% (inactive) |
| CCOC(=O)Cc1cc(=O)[nH]c(/N=C(\N)Nc2ccc(OC)cc2)n1 | -0.71% (inactive) |
